Laboratory results reported in ChEMBL document CHEMBL5532644, “Discovery of 4-hydroxyl pyrazole derivatives as potent ferroptosis inhibitors” (Eur J Med Chem, 2024).
Calls of active or inactive are those of the source. No cut-off for these calls is given here.

Experiments:
[1] = system: HT-1080; experiment: Anti-ferroptotic activity in human HT-1080 cells assessed as cell viability incubated for 24 hrs by Cell-titer-glo assay; assay type: functional, cell-based
In short: (§1)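 Seeded at 2000–5000 cells/well; 24 h later cells were co-treated with 1 μM RSL3 and graded inhibitor concentrations for 24 h, then viability was read. EC50 came from sigmoidal nonlinear regression fits. Three independent experiments, means ± SD. HT-1080 and H9c2 were grown in DMEM; BJ in α-MEM with nonessential amino acids and 1 mM pyruvate; all media had 10% FBS.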

[2] = system: 786-0; experiment: Inhibition of RSL3-induced ferroptosis in human 786-0 cells assessed as recovery of membrane rupture at 0.0625 uM measured after 1 day by light microscopy based analysis; assay type: functional, cell-based
In short: (§2)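 786-O cells were seeded at 5000/well. After 24 h, 1 μM RSL3 was added together with inhibitor at 1 or 0.0625 μM. After one day of incubation, cell morphology (shrinkage, membrane rupture) was inspected by light microscopy.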

[3] = system: 786-0; experiment: Inhibition of RSL3-induced ferroptosis in human 786-0 cells assessed as recovery from loss of cell morphology at 0.0625 uM measured after 1 day by light microscopy based analysis; assay type: functional; in short: as §2
[4] = Antioxidant activity assessed as ABTS radical scavenging activity measured for 6 mins by absorbance based analysis; assay type: functional
In short: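 ABTS (14 mM stock in water) was oxidised with 2.45 mM (final) potassium persulfate in the dark at room temperature for 18 h. The radical was diluted to 100 μM in 50 mM sodium phosphate, pH 7.4. Compounds (1–100 μM) were added, incubated at 30 °C for 6 min, and absorbance was read at 415 nm.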

[5] = system: 786-0; experiment: Anti-ferroptotic activity against RSL3 induced ferroptosis in human 786-0 cells assessed as cell viability incubated for 24 hrs by Cell-titer-glo assay; assay type: functional, cell-based; conditions: 786-0, 24 h; in short: as §1
[6] = system: HT-1080; experiment: Anti-ferroptotic activity against RSL3 induced ferroptosis in human HT-1080 cells assessed as decrease in lipid peroxidation at 1 uM measured after 8 hrs by C11-BODIPY staining based flow cytometric analysis (reference value: 3.06%); assay type: functional; set-up: scale not given: the % may be the effect or the level left
[7] = system: 786-0; experiment: Inhibition of RSL3-induced ferroptosis in human 786-0 cells assessed as recovery of membrane rupture at 1 uM measured after 1 day by light microscopy based analysis; assay type: functional, cell-based; in short: as §2
[8] = Antioxidant activity assessed as DPPH radical scavenging activity incubated for 1 hr by spectrophotometric analysis; assay type: functional
In short: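 Compound in DMSO was mixed with methanolic DPPH to give 40 μM DPPH (final) across a range of compound concentrations. After 1 h at room temperature, absorbance was read at 517 nm. Scavenging % = [A(DMSO) − A(sample)]/[A(DMSO) − A(methanol)] × 100, with DMSO as zero control and methanol as blank.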

[9] = system: HT-1080; experiment: Anti-ferroptotic activity against RSL3 induced ferroptosis in human HT-1080 cells assessed as cell viability incubated for 24 hrs by Cell-titer-glo assay; assay type: functional, cell-based; conditions: HT-1080, 24 h; in short: as §1
[10] = system: 786-0; experiment: Inhibition of RSL3-induced ferroptosis in human 786-0 cells assessed as recovery of shrunken cells at 0.0625 uM measured after 1 day by light microscopy based analysis; assay type: functional, cell-based; in short: as §2
[11] = system: H9c2; experiment: Anti-ferroptotic activity against RSL3 induced ferroptosis in rat H9c2 cells assessed as cell viability incubated for 24 hrs by Cell-titer-glo assay; assay type: functional, cell-based; conditions: H9c2, 24 h; in short: as §1
[12] = system: BJ; experiment: Anti-ferroptotic activity against RSL3 induced ferroptosis in human BJ cells assessed as cell viability incubated for 24 hrs by Cell-titer-glo assay; assay type: functional, cell-based; in short: as §1
[13] = system: 786-0; experiment: Inhibition of RSL3-induced ferroptosis in human 786-0 cells assessed as recovery in loss of cell morphology at 1 uM measured after 1 day by light microscopy based analysis; assay type: functional; in short: as §2
[14] = system: HT-1080; experiment: Anti-ferroptotic activity against imidazole ketone erastin (IKE) induced ferroptosis in human HT-1080 cells assessed as cell viability incubated for 24 hrs by Cell-titer-glo assay; assay type: functional, cell-based; conditions: HT-1080, 24 h
In short: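 HT-1080 cells (DMEM, 10% FBS) were seeded at 2000–5000/well. After 24 h they received 2.5 μM IKE plus graded inhibitor concentrations for 24 h, and viability was measured. EC50 came from sigmoidal nonlinear regression. Three independent experiments, means ± SD.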

[15] = system: 786-0; experiment: Inhibition of RSL3-induced ferroptosis in human 786-0 cells assessed as recovery of shrunken cells at 1 uM measured after 1 day by light microscopy based analysis; assay type: functional, cell-based; in short: as §2
[16] = Metal chelating activity assessed as Fe2+ chelation at 20 mM at […] absorbance
In short: (§3)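 Compound was dissolved in MeOH at 20 mM and mixed with FeSO4 (Fe2+) or FeCl3 (Fe3+) at 10 mM. Samples were diluted with MeOH/H2O, UV–vis spectra were recorded, and the absorption peak at 261 nm was quantified.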

[17] = Metal chelating activity assessed as Fe2+ chelation by measuring change in UV-vis absorption at 20 mM at […] absorbance; in short: as §3
[18] = Metal chelating activity assessed as Fe3+ chelation at 20 mM at […] absorbance; in short: as §3
[19] = system: HT-1080; experiment: Anti-ferroptotic activity in human HT-1080 cells assessed as suppression of erastin induced cytosolic ROS accumulation at 1 uM incubated for 24 hrs by DCFH-DA staining based confocal microscopy analysis; assay type: functional, cell-based
In short: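 HT-1080 cells on glass coverslips (4 × 10^5/well, overnight) were co-treated for 24 h with 5 μM erastin and either DMSO or inhibitor at 1 μM. Cells were washed with PBS, loaded with 10 μM (final) DCFH-DA at 37 °C for 20 min, washed three times and imaged by confocal laser scanning microscopy.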

[20] = Metal chelating activity assessed as Fe3+ chelation by measuring change in UV-vis absorption at 20 mM at […] absorbance; in short: as §3

## Oc1c(-c2cccc(Cl)c2)n[nH]c1-c1ccccc1
[1]; Homo sapiens, HT-1080, 24 h
  EC50: 187 nM

## Oc1c(-c2ccc(Cl)cc2)nn(-c2ccccc2)c1-c1ccccc1
[1]; Homo sapiens, HT-1080, 24 h
  EC50: 24.6 nM

## CCOC(=O)c1ccc(NC2CCCCC2)c(N)c1
[2]
  inhibition: inactive
[3]
  inhibition: inactive
[4]
  Activity: 49.8 µM
[5]
  EC50: 253 nM
[6]
  Activity: 9.2%
[7]
  inhibition: Active
[8]
  Activity: 6.48 µM
[9]
  EC50: 23.4 nM
[10]
  inhibition: inactive
[1]; Homo sapiens, HT-1080, 24 h
  EC50: 23.4 nM
[11]
  EC50: 68.6 nM
[12]
  EC50: 38.2 nM
[13]
  inhibition: Active
[14]
  EC50: 75.2 nM
[15]
  inhibition: Active

## Oc1c(-c2ccc(Cl)cc2)n[nH]c1-c1cccc2ccccc12
[1]; Homo sapiens, HT-1080, 24 h
  EC50: 44.8 nM

## O=C(O)c1ccc(-c2[nH]nc(-c3ccc(Cl)cc3)c2O)cc1
[1]; Homo sapiens, HT-1080, 24 h
  EC50: > 1000 nM

## Clc1ccc(-c2cc(-c3ccccc3)n[nH]2)cc1
[4]
  Activity: > 200 µM
[8]
  Activity: > 100 µM
[1]; Homo sapiens, HT-1080, 24 h
  EC50: > 1000 nM

## Oc1c(-c2ccccc2)n[nH]c1-c1ccc(Br)cc1
[1]; Homo sapiens, HT-1080, 24 h
  EC50: 22.6 nM

## Cn1nc(-c2ccc(Cl)cc2)c(N)c1-c1ccccc1
[4]
  Activity: > 200 µM
[8]
  Activity: 14.6 µM
[1]; Homo sapiens, HT-1080, 24 h
  EC50: 720 nM

## Oc1c(-c2ccccc2)n[nH]c1-c1ccccc1
[1]; Homo sapiens, HT-1080, 24 h
  EC50: 69.1 nM

## COc1ccc(-c2[nH]nc(-c3ccc(Cl)cc3)c2O)cc1OC
[1]; Homo sapiens, HT-1080, 24 h
  EC50: 31.7 nM

## Oc1c(-c2ccc(C(F)(F)F)cc2)n[nH]c1-c1ccccc1
[1]; Homo sapiens, HT-1080, 24 h
  EC50: 79.6 nM

## Oc1c(-c2ccc(Cl)cc2)n[nH]c1-c1ccccc1
[4]
  Activity: 112 µM
[8]
  Activity: 4.97 µM
[1]; Homo sapiens, HT-1080, 24 h
  EC50: 30.8 nM
[1]; ht-1080
  EC50: 18.9 nM

## Cn1nc(-c2ccc(Cl)cc2)c(O)c1-c1ccccc1
[1]; Homo sapiens, HT-1080, 24 h
  EC50: 22 nM

## CN(C)CCCNC(=O)c1ccc(-c2[nH]nc(-c3ccc(Cl)cc3)c2O)cc1
[1]; Homo sapiens, HT-1080, 24 h
  EC50: 44.8 nM

## Oc1c(-c2ccc3c(c2)OCO3)n[nH]c1-c1ccccc1
[1]; Homo sapiens, HT-1080, 24 h
  EC50: 27.4 nM

## Oc1c(-c2ccc(F)cc2)n[nH]c1-c1ccccc1
[1]; Homo sapiens, HT-1080, 24 h
  EC50: 79.6 nM
[1]; ht-1080
  EC50: 42.4 nM

## Oc1c(-c2ccc(Cl)cc2)n[nH]c1-c1cnc[nH]1
[1]; Homo sapiens, HT-1080, 24 h
  EC50: 25.9 nM

## O=C(NO)c1ccc(-c2[nH]nc(-c3ccc(Cl)cc3)c2O)cc1
[1]; Homo sapiens, HT-1080, 24 h
  EC50: 80.2 nM

## Oc1c(-c2ccc(Cl)cc2)n[nH]c1-c1ccc(F)cc1
[1]; Homo sapiens, HT-1080, 24 h
  EC50: 52.7 nM

## Oc1ccc(-c2[nH]nc(-c3ccc(Cl)cc3)c2O)cc1O
[1]; Homo sapiens, HT-1080, 24 h
  EC50: 26.1 nM

## Oc1c(-c2ccc(Cl)cc2)n[nH]c1-c1ccc(C(F)(F)F)cc1
[1]; Homo sapiens, HT-1080, 24 h
  EC50: 187 nM

## Oc1c(-c2ccc(Cl)cc2Cl)n[nH]c1-c1ccccc1
[1]; Homo sapiens, HT-1080, 24 h
  EC50: 56.6 nM

## CCCCc1[nH]nc(-c2ccccc2)c1O
[1]; Homo sapiens, HT-1080, 24 h
  EC50: 150 nM

## COc1ccc(-c2[nH]nc(-c3ccc(Cl)cc3)c2O)cc1
[1]; Homo sapiens, HT-1080, 24 h
  EC50: 23.1 nM

## COc1ccc(-c2n[nH]c(-c3ccccc3)c2O)cc1
[1]; Homo sapiens, HT-1080, 24 h
  EC50: 24.8 nM
[1]; ht-1080
  EC50: 32.1 nM

## COC(=O)c1ccc(-c2[nH]nc(-c3ccc(Cl)cc3)c2O)cc1
[1]; Homo sapiens, HT-1080, 24 h
  EC50: 51.1 nM

## CCNC(=O)c1ccc(-c2[nH]nc(-c3ccc(Cl)cc3)c2O)cc1
[1]; Homo sapiens, HT-1080, 24 h
  EC50: 81.9 nM

## Oc1ccc(-c2[nH]nc(-c3ccc(Cl)cc3)c2O)cc1
[2]
  inhibition: Active
[16]
  Activity: inactive
[3]
  inhibition: Active
[17]
  Activity: inactive
[4]
  Activity: 6.3 µM
[5]
  EC50: 89.7 nM
[6]
  Activity: 1.42%
[7]
  inhibition: Active
[8]
  Activity: 3.94 µM
[9]
  EC50: 8.6 nM
[18]
  Activity: inactive
[10]
  inhibition: Active
[19]
  Activity: Active
[1]; Homo sapiens, HT-1080, 24 h
  EC50: 8.6 nM
[11]
  EC50: 43.3 nM
[12]
  EC50: 11.3 nM
[13]
  inhibition: Active
[14]
  EC50: 48.3 nM
[15]
  inhibition: Active
[20]
  Activity: inactive

## Oc1c(-c2ccc(-c3ccccc3)cc2)n[nH]c1-c1ccccc1
[1]; Homo sapiens, HT-1080, 24 h
  EC50: 39.5 nM

## Oc1c(-c2ccccc2)n[nH]c1-c1ccco1
[1]; Homo sapiens, HT-1080, 24 h
  EC50: > 1000 nM

## Cc1ccc(-c2[nH]nc(-c3ccc([N+](=O)[O-])cc3)c2O)cc1
[1]; Homo sapiens, HT-1080, 24 h
  EC50: 120 nM

## Oc1c(-c2ccccc2Cl)n[nH]c1-c1ccccc1
[1]; Homo sapiens, HT-1080, 24 h
  EC50: 94.9 nM
